Experimental findings from ChEMBL document CHEMBL5120742, “Multi-target weapons: diaryl-pyrazoline thiazolidinediones simultaneously targeting VEGFR-2 and HDAC cancer hallmarks” (RSC Med Chem, 2021) are described below.

A word on the IC50: it is the concentration that inhibits the measured activity by half.

Structures are written as SMILES. Where only a bound is given, the exact number is not on record here.

The target of experiment [1] is Histone deacetylase 4 (Homo sapiens, UniProt P56524). Briefly: Inhibition of recombinant human N-terminal His6-SUMO-tagged C-terminal SII-tagged HDAC4 expressed in Escherichia coli (BL21) DE3 pLysS cells assessed as residual activity at 50 uM using BocLys(trifluoroacetyl)-AMC as substrate incubated for 30 mins by fluorescence assay relative to control. An outline of the steps:
(§1)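 Catalytic-domain HDAC4 (His6-SUMO/SII-tagged) and full-length codon-optimized human HDAC8 were expressed in E. coli BL21 DE3 pLysS from pET14b. Both were assayed in a two-step fluorogenic format with Boc-Lys(trifluoroacetyl)-AMC, followed by trypsin development. Compounds were screened first at 50 µM for residual activity.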

Experiment [2] has as its target T1, Histone deacetylase 8 (Homo sapiens) (UniProt Q9BY41).
T1 sequence (whole entry): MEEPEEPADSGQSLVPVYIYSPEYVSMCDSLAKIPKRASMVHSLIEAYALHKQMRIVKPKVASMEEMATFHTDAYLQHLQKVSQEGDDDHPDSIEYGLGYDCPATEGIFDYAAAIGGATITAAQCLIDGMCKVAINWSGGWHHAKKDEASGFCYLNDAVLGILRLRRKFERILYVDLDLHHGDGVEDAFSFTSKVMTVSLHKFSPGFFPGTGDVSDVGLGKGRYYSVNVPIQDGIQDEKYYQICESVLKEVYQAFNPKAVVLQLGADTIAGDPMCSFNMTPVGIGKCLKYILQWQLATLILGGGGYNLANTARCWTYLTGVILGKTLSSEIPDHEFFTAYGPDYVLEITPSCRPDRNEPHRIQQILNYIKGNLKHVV
Kind of experiment: Inhibition of recombinant human N-terminal His6-SUMO-tagged C-terminal SII-tagged HDAC8 expressed in Escherichia coli (BL21) DE3 pLysS cells assessed as residual activity at 50 uM using BocLys(trifluoroacetyl)-AMC as substrate incubated for 30 mins by fluorescence assay relative to control. The method, boiled down: as §1

For experiment [3], the target named is Histone deacetylase 2 (Homo sapiens, UniProt Q92769). Kind of experiment: Inhibition of recombinant human HDAC2 Boc-Lys(acetyl)-AMC as substrate incubated for 30 mins by fluorescence assay. An outline of the steps:
(§2)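 Two-step fluorogenic assay with recombinant HDAC1, 2, 3 or 6. Deacetylation of Boc-Lys(acetyl)-AMC is followed by trypsin conversion of the deacetylated product to a fluorescent signal.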

The target in experiment [4] is Histone deacetylase 3/Nuclear receptor corepressor 2 (HDAC3/NCoR2) (Homo sapiens, UniProt O15379). Kind of experiment: Inhibition of C-terminal His-tagged recombinant human HDAC3 (1 to 428 residues)/N-terminal GST-tagged recombinant human NCoR2 (395 to 489 residues) co-expressed in baculovirus infected Sf9 cells using Boc-Lys(acetyl)-AMC as substrate incubated for 30 mins by fluorescence assay. The method, boiled down:
as §2

Experiment [5] has as its target T2, Histone deacetylase 7 (Homo sapiens, UniProt Q8WUI4).
T2 sequence (Q8WUI4 whole entry): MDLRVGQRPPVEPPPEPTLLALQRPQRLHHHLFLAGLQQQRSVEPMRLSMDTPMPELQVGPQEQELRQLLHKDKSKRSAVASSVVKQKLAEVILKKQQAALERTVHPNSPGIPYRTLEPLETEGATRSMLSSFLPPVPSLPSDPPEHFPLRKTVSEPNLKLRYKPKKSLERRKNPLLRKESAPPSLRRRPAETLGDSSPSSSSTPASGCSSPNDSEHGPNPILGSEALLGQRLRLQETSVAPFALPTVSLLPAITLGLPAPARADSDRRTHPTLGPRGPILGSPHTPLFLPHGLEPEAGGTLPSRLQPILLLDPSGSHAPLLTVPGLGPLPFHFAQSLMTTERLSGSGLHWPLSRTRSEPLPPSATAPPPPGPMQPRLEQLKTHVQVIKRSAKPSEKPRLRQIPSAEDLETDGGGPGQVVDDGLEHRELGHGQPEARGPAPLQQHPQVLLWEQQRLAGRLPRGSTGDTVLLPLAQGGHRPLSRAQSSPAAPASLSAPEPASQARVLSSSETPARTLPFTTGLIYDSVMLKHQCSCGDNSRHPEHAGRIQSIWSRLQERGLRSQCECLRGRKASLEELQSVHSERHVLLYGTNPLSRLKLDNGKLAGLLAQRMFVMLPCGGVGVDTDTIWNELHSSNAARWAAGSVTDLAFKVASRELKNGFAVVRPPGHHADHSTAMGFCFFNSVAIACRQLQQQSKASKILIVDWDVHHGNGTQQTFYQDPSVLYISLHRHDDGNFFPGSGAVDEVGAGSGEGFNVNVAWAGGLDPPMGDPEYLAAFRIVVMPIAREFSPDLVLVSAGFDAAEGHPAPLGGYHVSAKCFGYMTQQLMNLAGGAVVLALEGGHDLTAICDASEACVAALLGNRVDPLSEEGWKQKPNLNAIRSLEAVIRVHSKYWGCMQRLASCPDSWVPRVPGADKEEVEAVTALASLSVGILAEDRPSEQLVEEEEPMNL
Briefly: Inhibition of recombinant human N-terminal GST-tagged HDAC7 (518 to end residues) expressed in baculovirus infected sf9 insect cells using BocLys(trifluoroacetyl)-AMC as substrate incubated for 30 mins by fluorescence assay. The method, boiled down: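 Recombinant HDAC7 was tested in a two-step fluorogenic assay. Boc-Lys(trifluoroacetyl)-AMC serves as substrate, then trypsin releases the fluorophore.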

Histone deacetylase 2, sequence (Q92769 whole entry): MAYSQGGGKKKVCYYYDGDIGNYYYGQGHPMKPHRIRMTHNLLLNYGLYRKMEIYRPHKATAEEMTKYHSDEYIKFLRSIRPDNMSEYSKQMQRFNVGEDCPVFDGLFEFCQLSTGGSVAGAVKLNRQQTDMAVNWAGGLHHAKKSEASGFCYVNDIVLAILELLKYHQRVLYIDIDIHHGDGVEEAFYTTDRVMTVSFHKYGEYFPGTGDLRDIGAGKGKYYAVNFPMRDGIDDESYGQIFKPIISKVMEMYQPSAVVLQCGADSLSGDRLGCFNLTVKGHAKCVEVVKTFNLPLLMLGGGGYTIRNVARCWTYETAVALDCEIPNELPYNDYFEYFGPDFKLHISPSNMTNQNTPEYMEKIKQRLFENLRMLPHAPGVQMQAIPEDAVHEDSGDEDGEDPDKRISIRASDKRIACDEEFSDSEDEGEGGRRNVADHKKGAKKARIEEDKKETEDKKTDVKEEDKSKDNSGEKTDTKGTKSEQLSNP
Histone deacetylase 3/Nuclear receptor corepressor 2 (HDAC3/NCoR2), sequence (O15379 whole entry, the tested form may be a part): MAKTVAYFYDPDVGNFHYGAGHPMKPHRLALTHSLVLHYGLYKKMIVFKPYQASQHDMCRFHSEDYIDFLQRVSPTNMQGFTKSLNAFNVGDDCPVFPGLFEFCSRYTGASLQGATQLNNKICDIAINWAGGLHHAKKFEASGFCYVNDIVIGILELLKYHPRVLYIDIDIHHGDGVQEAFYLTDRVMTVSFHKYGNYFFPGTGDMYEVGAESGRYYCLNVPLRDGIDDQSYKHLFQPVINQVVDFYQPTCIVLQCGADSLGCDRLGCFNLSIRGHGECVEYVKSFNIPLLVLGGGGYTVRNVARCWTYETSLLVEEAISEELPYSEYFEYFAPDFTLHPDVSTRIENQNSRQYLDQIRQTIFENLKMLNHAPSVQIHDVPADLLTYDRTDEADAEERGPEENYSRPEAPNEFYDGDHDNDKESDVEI
Histone deacetylase 3/Nuclear receptor corepressor 2 (HDAC3/NCoR2), sequence (Q9Y618 whole entry, further chain, the tested form may be a part): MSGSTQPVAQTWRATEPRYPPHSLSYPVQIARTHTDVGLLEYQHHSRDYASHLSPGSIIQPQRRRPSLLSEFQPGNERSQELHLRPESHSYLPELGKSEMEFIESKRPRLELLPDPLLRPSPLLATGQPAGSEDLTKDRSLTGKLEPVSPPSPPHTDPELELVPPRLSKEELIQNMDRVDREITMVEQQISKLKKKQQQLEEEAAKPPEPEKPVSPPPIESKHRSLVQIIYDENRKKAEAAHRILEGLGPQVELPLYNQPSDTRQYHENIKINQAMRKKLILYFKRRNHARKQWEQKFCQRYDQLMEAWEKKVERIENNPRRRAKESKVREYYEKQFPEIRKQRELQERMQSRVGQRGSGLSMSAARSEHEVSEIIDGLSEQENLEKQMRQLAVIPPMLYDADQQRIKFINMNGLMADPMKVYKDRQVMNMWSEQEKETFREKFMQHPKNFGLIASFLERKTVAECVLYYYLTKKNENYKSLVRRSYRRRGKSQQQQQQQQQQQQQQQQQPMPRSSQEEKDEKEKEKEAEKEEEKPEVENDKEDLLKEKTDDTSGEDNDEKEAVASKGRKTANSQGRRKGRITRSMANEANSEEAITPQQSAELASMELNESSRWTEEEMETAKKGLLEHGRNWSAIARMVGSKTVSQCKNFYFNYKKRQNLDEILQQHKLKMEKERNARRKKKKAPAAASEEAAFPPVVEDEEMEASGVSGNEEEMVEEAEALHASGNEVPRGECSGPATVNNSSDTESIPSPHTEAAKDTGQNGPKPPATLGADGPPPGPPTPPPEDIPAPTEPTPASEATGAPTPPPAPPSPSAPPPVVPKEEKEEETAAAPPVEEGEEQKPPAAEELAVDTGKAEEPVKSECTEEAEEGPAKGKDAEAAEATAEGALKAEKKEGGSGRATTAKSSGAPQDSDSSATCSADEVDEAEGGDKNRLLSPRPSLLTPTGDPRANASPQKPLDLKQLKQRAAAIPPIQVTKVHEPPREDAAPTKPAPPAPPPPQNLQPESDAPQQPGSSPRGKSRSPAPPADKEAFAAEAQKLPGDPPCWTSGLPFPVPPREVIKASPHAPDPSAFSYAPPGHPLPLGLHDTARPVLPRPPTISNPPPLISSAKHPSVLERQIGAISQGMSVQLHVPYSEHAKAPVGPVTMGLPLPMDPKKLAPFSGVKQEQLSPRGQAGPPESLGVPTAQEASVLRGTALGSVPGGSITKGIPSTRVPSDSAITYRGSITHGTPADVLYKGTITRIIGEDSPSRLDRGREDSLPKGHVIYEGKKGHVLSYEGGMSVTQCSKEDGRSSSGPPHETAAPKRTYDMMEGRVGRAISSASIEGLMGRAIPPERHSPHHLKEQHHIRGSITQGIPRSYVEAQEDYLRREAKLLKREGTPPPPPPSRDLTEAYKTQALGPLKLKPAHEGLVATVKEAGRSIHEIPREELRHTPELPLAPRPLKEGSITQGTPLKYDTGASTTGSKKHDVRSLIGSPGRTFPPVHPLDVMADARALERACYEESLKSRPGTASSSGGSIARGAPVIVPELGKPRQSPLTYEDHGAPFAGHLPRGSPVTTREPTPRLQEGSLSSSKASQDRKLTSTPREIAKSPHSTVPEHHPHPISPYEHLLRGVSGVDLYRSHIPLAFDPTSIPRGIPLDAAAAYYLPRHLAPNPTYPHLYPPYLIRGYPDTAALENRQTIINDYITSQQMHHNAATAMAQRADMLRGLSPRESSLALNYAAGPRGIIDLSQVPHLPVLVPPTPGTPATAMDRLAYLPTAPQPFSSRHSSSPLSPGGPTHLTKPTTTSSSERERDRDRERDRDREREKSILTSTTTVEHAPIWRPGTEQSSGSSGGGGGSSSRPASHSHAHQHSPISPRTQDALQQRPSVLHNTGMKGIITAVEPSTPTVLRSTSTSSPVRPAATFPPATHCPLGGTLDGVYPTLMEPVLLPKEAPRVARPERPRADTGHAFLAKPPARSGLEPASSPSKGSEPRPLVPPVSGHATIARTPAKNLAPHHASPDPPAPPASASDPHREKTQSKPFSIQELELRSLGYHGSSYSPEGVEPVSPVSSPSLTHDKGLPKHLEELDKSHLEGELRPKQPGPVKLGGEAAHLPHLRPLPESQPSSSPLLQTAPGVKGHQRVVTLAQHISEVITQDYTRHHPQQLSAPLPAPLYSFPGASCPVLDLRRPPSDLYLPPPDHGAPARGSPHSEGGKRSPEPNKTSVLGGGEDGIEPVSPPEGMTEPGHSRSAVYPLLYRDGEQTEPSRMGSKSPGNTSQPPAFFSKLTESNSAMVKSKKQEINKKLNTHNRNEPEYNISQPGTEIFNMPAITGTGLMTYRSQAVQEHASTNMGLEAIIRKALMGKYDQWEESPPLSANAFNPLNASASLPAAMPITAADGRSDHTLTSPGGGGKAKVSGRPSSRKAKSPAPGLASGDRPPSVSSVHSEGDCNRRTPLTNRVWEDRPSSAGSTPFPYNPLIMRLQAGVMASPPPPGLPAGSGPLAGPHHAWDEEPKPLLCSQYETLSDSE
Histone deacetylase 4, sequence (P56524 whole entry): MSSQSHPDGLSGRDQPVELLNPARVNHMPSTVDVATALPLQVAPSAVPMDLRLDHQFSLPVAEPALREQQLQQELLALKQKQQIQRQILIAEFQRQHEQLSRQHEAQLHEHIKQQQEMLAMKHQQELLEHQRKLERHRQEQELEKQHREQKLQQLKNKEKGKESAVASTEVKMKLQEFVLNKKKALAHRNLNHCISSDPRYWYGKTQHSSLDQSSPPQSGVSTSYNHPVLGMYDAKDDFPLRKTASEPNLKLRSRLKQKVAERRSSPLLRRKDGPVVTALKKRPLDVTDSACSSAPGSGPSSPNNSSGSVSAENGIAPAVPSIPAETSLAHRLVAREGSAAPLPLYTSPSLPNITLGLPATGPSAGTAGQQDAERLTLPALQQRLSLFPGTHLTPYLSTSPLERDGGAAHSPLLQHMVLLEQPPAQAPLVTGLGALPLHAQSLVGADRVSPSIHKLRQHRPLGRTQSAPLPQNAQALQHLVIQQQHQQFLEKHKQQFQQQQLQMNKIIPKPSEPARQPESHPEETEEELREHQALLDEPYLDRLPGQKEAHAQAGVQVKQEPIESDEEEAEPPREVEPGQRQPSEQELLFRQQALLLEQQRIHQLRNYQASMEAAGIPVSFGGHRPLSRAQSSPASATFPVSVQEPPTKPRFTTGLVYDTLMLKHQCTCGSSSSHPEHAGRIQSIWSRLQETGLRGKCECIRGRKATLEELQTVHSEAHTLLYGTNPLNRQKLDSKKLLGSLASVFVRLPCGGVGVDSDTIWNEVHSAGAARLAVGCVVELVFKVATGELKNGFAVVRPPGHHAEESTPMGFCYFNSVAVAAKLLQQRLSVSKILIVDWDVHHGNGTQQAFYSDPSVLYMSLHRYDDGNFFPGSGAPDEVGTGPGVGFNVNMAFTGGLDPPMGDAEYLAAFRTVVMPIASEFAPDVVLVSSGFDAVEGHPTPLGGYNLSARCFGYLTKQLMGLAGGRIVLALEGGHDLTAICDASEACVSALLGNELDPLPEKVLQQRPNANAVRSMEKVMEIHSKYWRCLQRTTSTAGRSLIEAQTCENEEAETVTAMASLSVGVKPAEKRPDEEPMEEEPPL

For `O=C1NC(=O)/C(=C\c2ccc(OCC(=O)N3N=C(c4ccc(F)cc4)CC3c3ccco3)cc2)S1` (stereo not given), the Activity in experiment [1] is 36%; in experiment [2], 45%. Moreover, the IC50 in experiment [3], in experiment [4] and in experiment [5] was more than 50 µM each time.
In the case of `O=C1NC(=O)/C(=C\c2ccc(OCC(=O)N3N=C(c4ccccc4)CC3c3ccc(Cl)c(Cl)c3)cc2)S1` (stereo not given), the Activity in experiment [1] was determined as 5.9%; in experiment [2], 9.4%. Moreover, the IC50 in experiment [3] was 13 µM; in experiment [4], 9.1 µM; in experiment [5], more than 50 µM.
For the compound `O=C1NC(=O)/C(=C\c2ccc(OCC(=O)N3N=C(c4ccc(F)cc4)CC3c3ccc(Cl)c(Cl)c3)cc2)S1` (stereo not given), the Activity in experiment [1] turned out to be 13%; in experiment [2] it was 22%. Besides, the figures for the IC50 in experiment [3], in experiment [4] and in experiment [5] were 21 µM, 11 µM and 6.7 µM, respectively.
